Results taken from ChEMBL document CHEMBL1146048, “Imidazo[1,2-a]pyrazin-8-ones, imidazo[1,2-d][1,2,4]triazin-8-ones and imidazo[2,1-f][1,2,4]triazin-8-ones as alpha2/alpha3 subtype selective GABA A agonists for the treatment of anxiety” (Bioorg Med Chem Lett, 2006).
pKi: −log10 of the molar value. Active and inactive are the calls of the source. The rule behind the calls is not given here.

Tests used:
[1] = biological target: GABA-A receptor; alpha-3/beta-3/gamma-2 (Homo sapiens) (UniProt P18507+P28472+P34903); experiment: Efficacy against human recombinant GABA-Aalpha3 receptor plus beta-3-gamma-2 expressed in L(tk-) cells by whole cell patch clamp method; assay type: functional, cell-based
Summary of the method: (§1)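 Whole-cell patch clamp on L(tk-) cells stably expressing α1β3γ2 or α3β3γ2 GABAA receptors. Test compound modulation of current evoked by a sub-maximal (EC20) GABA concentration. Means of at least seven independent experiments.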

[2] = biological target: T1, GABA-A receptor; alpha-3/beta-3/gamma-2 (Homo sapiens, UniProt P18507+P28472+P34903); experiment: Displacement of [3H]Ro-151788 from human recombinant GABA-Aalpha3 receptor plus beta3gamma2; assay type: protein-complex assay
T1 sequence (P18507 whole entry): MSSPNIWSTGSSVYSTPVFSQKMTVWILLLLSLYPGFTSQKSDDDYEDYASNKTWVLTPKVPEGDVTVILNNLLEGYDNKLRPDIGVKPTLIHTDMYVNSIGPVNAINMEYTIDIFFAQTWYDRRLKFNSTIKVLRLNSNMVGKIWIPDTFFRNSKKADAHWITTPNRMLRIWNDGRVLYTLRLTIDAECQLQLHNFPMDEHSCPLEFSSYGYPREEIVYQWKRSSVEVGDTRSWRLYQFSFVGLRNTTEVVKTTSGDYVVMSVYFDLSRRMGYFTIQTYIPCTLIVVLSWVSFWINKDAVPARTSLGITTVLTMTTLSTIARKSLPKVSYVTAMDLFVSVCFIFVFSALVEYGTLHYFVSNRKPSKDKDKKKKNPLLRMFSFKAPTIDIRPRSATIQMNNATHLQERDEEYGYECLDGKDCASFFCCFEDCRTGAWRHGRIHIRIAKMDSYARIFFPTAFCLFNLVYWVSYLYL
T1 sequence (P28472 whole entry): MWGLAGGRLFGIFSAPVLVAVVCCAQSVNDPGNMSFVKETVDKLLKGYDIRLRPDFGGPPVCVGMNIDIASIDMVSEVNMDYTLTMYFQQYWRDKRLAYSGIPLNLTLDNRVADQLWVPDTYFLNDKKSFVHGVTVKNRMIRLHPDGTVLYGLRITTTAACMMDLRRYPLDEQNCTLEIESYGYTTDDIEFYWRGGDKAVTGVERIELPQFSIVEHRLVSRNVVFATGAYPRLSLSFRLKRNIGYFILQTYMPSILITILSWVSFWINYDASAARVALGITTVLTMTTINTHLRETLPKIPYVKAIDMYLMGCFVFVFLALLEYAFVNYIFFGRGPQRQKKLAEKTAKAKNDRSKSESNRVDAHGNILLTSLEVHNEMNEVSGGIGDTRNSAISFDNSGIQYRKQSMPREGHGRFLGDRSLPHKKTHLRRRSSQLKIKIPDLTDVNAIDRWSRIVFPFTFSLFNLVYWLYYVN
T1 sequence (P34903 whole entry): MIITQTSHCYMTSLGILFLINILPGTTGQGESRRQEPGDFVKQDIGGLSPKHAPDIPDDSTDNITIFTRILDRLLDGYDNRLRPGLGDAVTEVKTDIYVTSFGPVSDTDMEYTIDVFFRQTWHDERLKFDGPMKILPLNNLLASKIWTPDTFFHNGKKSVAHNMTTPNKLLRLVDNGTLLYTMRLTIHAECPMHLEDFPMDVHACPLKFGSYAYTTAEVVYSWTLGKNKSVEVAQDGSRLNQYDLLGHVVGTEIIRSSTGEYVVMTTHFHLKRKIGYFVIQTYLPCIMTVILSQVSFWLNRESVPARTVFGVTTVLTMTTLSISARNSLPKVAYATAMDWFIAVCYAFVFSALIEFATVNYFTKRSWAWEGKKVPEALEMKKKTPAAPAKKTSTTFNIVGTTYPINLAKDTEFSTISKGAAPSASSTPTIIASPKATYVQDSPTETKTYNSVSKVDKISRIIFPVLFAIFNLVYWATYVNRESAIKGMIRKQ
Summary of the method: (§2)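 Stably expressed human recombinant αxβ3γ2 GABAA receptors (x = 1, 3 or 5), benzodiazepine site. Competition against 1.8 nM [3H]Ro15-1788. IC50 for inhibition of binding converted to Ki by Cheng–Prusoff. Mean of 3–6 determinations.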

[3] = biological target: GABA-A receptor; alpha-1/beta-3/gamma-2 (Homo sapiens) (UniProt P14867+P18507+P28472); experiment: Efficacy against human recombinant GABA-Aalpha1 receptor plus beta-3-gamma-2 expressed in L(tk-) cells by whole cell patch clamp method; assay type: functional, cell-based; summary of the method: as §1
[4] = biological target: T2, GABA-A receptor; alpha-1/beta-3/gamma-2 (Homo sapiens, UniProt P14867+P18507+P28472); experiment: Displacement of [3H]Ro-151788 from human recombinant GABA-Aalpha1 receptor plus beta3gamma2; assay type: protein-complex assay; summary of the method: as §2
T2 sequence (P14867 whole entry): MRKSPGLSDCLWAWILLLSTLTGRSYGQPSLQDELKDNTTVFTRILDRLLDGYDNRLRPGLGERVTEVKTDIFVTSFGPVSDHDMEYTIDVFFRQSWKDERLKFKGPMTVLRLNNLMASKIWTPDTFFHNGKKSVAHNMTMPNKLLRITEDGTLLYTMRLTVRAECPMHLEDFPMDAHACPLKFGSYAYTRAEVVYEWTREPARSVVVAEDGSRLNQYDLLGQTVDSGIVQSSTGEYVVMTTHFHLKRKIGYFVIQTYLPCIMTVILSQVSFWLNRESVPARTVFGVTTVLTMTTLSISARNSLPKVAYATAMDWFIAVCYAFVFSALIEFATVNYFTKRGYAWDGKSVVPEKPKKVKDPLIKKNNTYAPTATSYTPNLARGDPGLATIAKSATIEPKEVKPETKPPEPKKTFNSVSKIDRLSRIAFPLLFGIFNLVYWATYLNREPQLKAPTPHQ
T2 sequence (P18507 whole entry): T1 sequence (P18507 whole entry)
T2 sequence (P28472 whole entry): T1 sequence (P28472 whole entry)

[5] = biological target: T3, GABA-A receptor; alpha-5/beta-3/gamma-2 (Homo sapiens, UniProt P18507+P28472+P31644); experiment: Displacement of [3H]Ro-151788 from human recombinant GABA-Aalpha5 receptor plus beta3gamma2; assay type: protein-complex assay; summary of the method: as §2
T3 sequence (P18507 whole entry): T1 sequence (P18507 whole entry)
T3 sequence (P28472 whole entry): T1 sequence (P28472 whole entry)
T3 sequence (P31644 whole entry): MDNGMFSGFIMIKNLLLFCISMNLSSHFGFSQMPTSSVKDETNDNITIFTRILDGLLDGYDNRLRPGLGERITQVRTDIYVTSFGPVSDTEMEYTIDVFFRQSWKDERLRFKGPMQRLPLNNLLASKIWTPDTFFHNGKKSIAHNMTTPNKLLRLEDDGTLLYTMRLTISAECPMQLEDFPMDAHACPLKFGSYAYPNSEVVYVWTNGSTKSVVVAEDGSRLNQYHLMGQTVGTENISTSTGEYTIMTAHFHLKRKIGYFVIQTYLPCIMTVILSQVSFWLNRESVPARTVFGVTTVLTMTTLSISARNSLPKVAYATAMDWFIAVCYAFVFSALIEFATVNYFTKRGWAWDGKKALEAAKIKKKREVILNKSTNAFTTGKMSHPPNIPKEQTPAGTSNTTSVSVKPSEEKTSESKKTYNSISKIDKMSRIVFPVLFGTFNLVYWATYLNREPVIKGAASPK

[6] = Plasma clearance in rat; assay type: ADME, organism-based
[7] = biological target: T4, GABA-A receptor; anion channel (Rattus norvegicus) (UniProt O09028+P15431+P18506+P18508+P19969+P20236+P23574+P23576+P28471+P28473+P30191+P62813+P63079+P63138+Q91ZM7+Q9ES14); experiment: Displacement of [3H]Ro-151788 from GABA-Aalpha receptor in rat po; assay type: functional
Rattus norvegicus [8] = experiment: Anxiolytic activity in rat elevated plus maze assay at 3 mg/kg, po; assay type: functional, organism-based; design: dose 3 mg/kg
[9] = Half life in rat; assay type: ADME, organism-based; conditions: in vivo
Rattus norvegicus [10] = experiment: Activity in rat beam walking assay at 100 mg/kg, po; assay type: functional, organism-based; design: dose 100 mg/kg
[11] = biological target: T4, GABA-A receptor; anion channel (Rattus norvegicus); experiment: Receptor occupancy at BZ site of GABA-Aalpha receptor in rat at 3 mg/kg, po; assay type: functional, organism-based; design: dose 3 mg/kg
[12] = biological target: GABA-A receptor; alpha-5/beta-3/gamma-2 (Homo sapiens) (UniProt P18507+P28472+P31644); experiment: Efficacy against human recombinant GABA-Aalpha5 receptor plus beta-3-gamma-2 expressed in L(tk-) cells by whole cell patch clamp method; assay type: functional, cell-based
Summary of the method: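 Human α5β3γ2 GABA-A receptors stably expressed in L(tk-) cells; whole-cell patch clamp recording. Test compound applied against the current evoked by a sub-maximal GABA concentration (EC20), and efficacy expressed as the change in that current. Values are means of at least seven independent experiments.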

[13] = Bioavailability in rat; assay type: ADME, organism-based; conditions: in vivo

Compound | Efficacy [1] [%] | pKi [2] | Efficacy [3] [%] | pKi [4] | pKi [5] | clearance [6] [mL/min/kg] | ID50 [7] [mg/kg] | half-life [9] [h] | Activity [11] [%] | bioavailability [13] [%] | Activity (Rattus norvegicus [8]) | Activity (Rattus norvegicus [10]) | Efficacy [12] [%]
CCn1ncn2c(-c3ccc(F)c(-c4ccc(F)cc4C#N)c3)cnc2c1=O | -7 | 8.47 | -19 | 8.62 | 9.02 | – | – | – | – | – | – | – | –
Cn1cnn2c(-c3ccc(F)c(-c4ccc(F)cc4C#N)c3)cnc2c1=O | – | 8.34 | -46 | 8.60 | 8.32 | – | – | – | – | – | – | – | –
CC(C)(O)c1cnn2c(-c3ccc(F)c(-c4c(F)cccc4C#N)c3)cnc2n1 | 65 | 8.82 | 4 | 9.22 | 9.05 | – | – | – | – | – | – | – | 44
Cn1ncn2c(-c3ccc(F)c(-c4ccc(F)cc4C#N)c3)cnc2c1=O | 1 | 8.33 | -9 | 8.19 | 8.64 | – | – | – | – | – | – | – | –

More lines, main results first:

Efficacy [1] [%] | pKi [2] | Efficacy [3] [%] | pKi [4] | pKi [5] | clearance [6] [mL/min/kg] | ID50 [7] [mg/kg] | half-life [9] [h] | Activity [11] [%] | bioavailability [13] [%] | Compound | Activity (Rattus norvegicus [8]) | Activity (Rattus norvegicus [10]) | Efficacy [12] [%]
28 | 9.23 | 3 | 9.80 | 9.72 | – | – | – | – | – | Cn1ccn2c(-c3ccc(F)c(-c4c(F)cccc4C#N)c3)cnc2c1=O | – | – | –
43 | 9.05 | -8 | 9.55 | 9.82 | 17 | 0.7 | 5 | 86 | 38 | CCn1ccn2c(-c3ccc(F)c(-c4ccc(F)cc4C#N)c3)cnc2c1=O | Active | inactive | -4
44 | 8.72 | -27 | 9.15 | 9.41 | – | – | – | – | – | Cn1ccn2c(-c3ccc(F)c(-c4ccc(F)cc4C#N)c3)cnc2c1=O | – | – | –
51 | 9.15 | 27 | 9.28 | 10.00 | – | – | – | – | – | Cn1ccn2c(-c3ccc(F)c(-c4ccccc4C#N)c3)cnc2c1=O | – | – | –
– | – | – | 8.85 | 9.28 | – | – | – | – | – | CC(C)(O)c1ccn2c(-c3ccc(F)c(-c4cccnc4)c3)cnc2n1 | – | – | –
